Measurements published in publication PMC4372299 (Molecular imaging and biology : MIB : the official …, 2014).
Blank lines part the entries; values can stand above or below the compound they belong to.

What was measured:
[1] = system: TSPO; details: cited from earlier work; for enhancement in binding affinity compared to DPA-714: TSPO affinity vs DPA-714
[2] = molecular target: TSPO (Mus musculus, UniProt P50637); test: Dynamic PET accumulation and displacement of [18F]VUIIS1008 in healthy mice; format: in vivo
[3] = molecular target: T1, TSPO (Rattus norvegicus, UniProt P16257); test: Pre-blocking PET study with non-radioactive VUIIS1008 in C6 glioma-bearing rats; format: in vivo; details: pre-blocking with VUIIS1008 10 mg/kg, range of 2 rats
Summary of the method: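 In C6 glioma-bearing Wistar rats, the non-radioactive ligand (10 mg/kg i.v.) was given 5 min before a radiotracer bolus (1.2 ± 0.2 mCi via jugular catheter). Dynamic PET ran for 60 min with a metabolite-corrected arterial input function. Tumour and contralateral normal-brain TACs were fitted to a 2-tissue, 4-parameter model, and the range from 2 rats is reported.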

[4] = molecular target: T1, TSPO; test: Dynamic PET with compartmental modeling in C6 glioma-bearing rats; format: in vivo; details: for K1 / k2 / k3 / k4: 2-tissue 4-parameter model, n = 5, Mean ± SEM; for %ID/cc (90 min) / K1/k2 / VT=(K1/k2)(1+k3/k4) / k3/k4 (binding potential): C6-glioma bearing rats n = 5, Mean ± SEM
Summary of the method: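 Male Wistar rats (10 weeks, ~300 g) were implanted with 1.0 × 10⁵ C6 cells in the right hemisphere 2 weeks before imaging, then catheterised and localised by T₂ MRI. Radiotracer 1.2 ± 0.2 mCi was given as a jugular bolus for 90-min dynamic PET with CT attenuation correction. Arterial input was TLC metabolite-corrected. Tumour and contralateral-brain TACs were fitted with 1- and 2-tissue models to give K₁–k₄, V_T and BP_ND.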

[5] = challenger 10 mg/kg at scan mid-point (30 min)

displacement of [18F]VUIIS1008 from myocardium and lung tissue [2, 5]: rapid and significant displacement
displacement of [18F]VUIIS1008 from renal tissue [2, 5]: partial displacement
Structure (SMILES): CCc1cc(CC)n2nc(-c3ccc(OCCF)cc3)c(CC(=O)N(CC)CC)c2n1 [VUIIS1008, 2-(5,7-diethyl-2-(4-(2-fluoroethoxy)phenyl)pyrazolo[1,5-a]pyrimidin-3-yl)-N,N-diethylacetamide]
enhancement in binding affinity compared to DPA-714 [1]: 36 fold
Ki ([1]; read-out: Ki (binding affinity), TSPO): 0.3 nM

K1/k2 ([3]; normal brain): 0.059 – 0.061
VT=(K1/k2)(1+k3/k4) ([3]; normal brain): 0.380 – 0.615
k3/k4 (binding potential) ([3]; normal brain): 4.888 – 13.507
K1/k2 ([3]; tumor): 0.124 – 0.143
VT=(K1/k2)(1+k3/k4) ([3]; tumor): 0.618 – 0.767
k3/k4 (binding potential) ([3]; tumor): 3.972 – 4.368
binding reversibility in healthy, TSPO-rich tissues ([2]; dynamic PET): reversible binding
VT ratio between tumor and normal brain ([4]; C6 glioma-bearing rats): 6.0
clearance of tracer from plasma ([4]; C6 glioma-bearing rats, n = 6): cleared rapidly
K1 ([4]; normal brain): 0.881 ± 0.392
k2 ([4]; normal brain): 2.078 ± 1.666
k3 ([4]; normal brain): 0.172 ± 0.070
k4 ([4]; normal brain): 0.037 ± 0.004
%ID/cc (90 min) ([4]; normal brain): 0.103 ± 0.031 %ID/cc
K1/k2 ([4]; normal brain): 0.86 mL/g
VT=(K1/k2)(1+k3/k4) ([4]; normal brain): 4.210 ± 1.612
k3/k4 (binding potential) ([4]; normal brain): 4.435 ± 1.387
K1/k2 ([4]; normal brain, listed as 18F-VUIIS1008): 0.855 ± 0.325 mL/g
K1 ([4]; tumor (C6 glioma)): 0.709 ± 0.306
k2 ([4]; tumor (C6 glioma)): 0.442 ± 0.101
k3 ([4]; tumor (C6 glioma)): 0.113 ± 0.013
k4 ([4]; tumor (C6 glioma)): 0.009 ± 0.002
%ID/cc (90 min) ([4]; tumor): 0.310 ± 0.051 %ID/cc
K1/k2 ([4]; tumor): 1.90 mL/g
VT=(K1/k2)(1+k3/k4) ([4]; tumor): 25.224 ± 10.035
k3/k4 (binding potential) ([4]; tumor): 12.63
K1/k2 ([4]; tumor, listed as 18F-VUIIS1008): 1.902 ± 0.816 mL/g
k3/k4 (binding potential) ([4]; tumor, listed as 18F-VUIIS1008): 12.634 ± 1.406
Structure (SMILES): CCc1cc(CC)n2nc(-c3ccc(OCC[18F])cc3)c(CC(=O)N(CC)CC)c2n1 [[^18F]VUIIS1008, 2-(5,7-diethyl-2-(4-(2-[^18F]fluoroethoxy)phenyl)pyrazolo[1,5-a]pyrimidin-3-yl)-N,N-diethylacetamide]
enhancement in binding affinity compared to DPA-714 [1]: approximately 36 fold
